Measured values reported in ChEMBL document CHEMBL3085768, “Structure-guided design of potent diazobenzene inhibitors for the BET bromodomains” (J Med Chem, 2013).

Assays:
[1] = target: T1, Bromodomain-containing protein 4 (Homo sapiens, UniProt O60885); assay: Displacement of fluorescein-labeled MS574 from recombinant human BRD4 BrD1 after 1 hr by fluorescence anisotropy assay
Procedure, shortened: (§1)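 Competition fluorescence anisotropy with His-tag-removed recombinant bromodomain (Ni-IDA purified, thrombin cleaved) at 0.25–1 µM, chosen so that 50–80% of probe is bound. FITC-labeled probe at 80 nM (≤2Kd), unlabeled ligand titrated, in PBS pH 7.4, read after 1 h at 25 °C. IC50 from curve fit, converted to Ki with the Nikolovska-Coleska correction to Cheng-Prusoff (one-site competitive). The resolvable Ki is limited by the probe Kd.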

[2] = target: CREB-binding protein (Homo sapiens, UniProt Q92793); assay: Displacement of fluorescein-labeled MS226 from recombinant human CBP bromodomain after 1 hr by fluorescence anisotropy assay; procedure, shortened: as §1
[3] = target: T2, Bromodomain-containing protein 3 (Homo sapiens, UniProt Q15059); assay: Displacement of fluorescein-labeled MS574 from recombinant human BRD3 BrD2 after 1 hr by fluorescence anisotropy assay; procedure, shortened: as §1
[4] = target: T2, Bromodomain-containing protein 3; assay: Displacement of fluorescein-labeled MS574 from recombinant human BRD3 BrD1 after 1 hr by fluorescence anisotropy assay; procedure, shortened: as §1
[5] = target: T3, Bromodomain-containing protein 4 (Mus musculus, UniProt Q9ESU6); assay: (§2) Inhibition of BRD4 in LPS-stimulated mouse RAW264.7 cells assessed as inhibition of NF-kappaB-mediated nitric oxide production preincubated for 30 mins followed by LPS stimulation measured after 24 hrs by spectrophotometric analysis; format: cell-based
Procedure, shortened: (§3)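 RAW264.7 cells in DMEM/10% FBS, plated at 3 × 10^5 cells/mL, pretreated with inhibitor 30 min, then LPS (1 µg/mL) plus inhibitor for 24 h. Inhibitor concentrations 0.28–50000 nM from DMSO stock, final DMSO 0.05% (v/v). Nitrite in the supernatant was measured spectrophotometrically at 520 nm.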

[6] = target: Bromodomain-containing protein 4 (Mus musculus) (UniProt Q9ESU6); assay: as §2; format: cell-based; procedure, shortened: as §3
[7] = target: SWI/SNF-related matrix-associated actin-dependent regulator of chromatin subfamily A member 4 (Homo sapiens, UniProt P51532); assay: Displacement of fluorescein-labeled MS239 from recombinant human SMARCA4 bromodomain after 1 hr by fluorescence anisotropy assay; procedure, shortened: as §1
[8] = target: T4, Bromodomain-containing protein 7 (Homo sapiens, UniProt Q9NPI1); assay: Displacement of fluorescein-labeled MS226 from recombinant human BRD7 after 1 hr by fluorescence anisotropy assay; procedure, shortened: as §1
T4 sequence (Q9NPI1 whole entry): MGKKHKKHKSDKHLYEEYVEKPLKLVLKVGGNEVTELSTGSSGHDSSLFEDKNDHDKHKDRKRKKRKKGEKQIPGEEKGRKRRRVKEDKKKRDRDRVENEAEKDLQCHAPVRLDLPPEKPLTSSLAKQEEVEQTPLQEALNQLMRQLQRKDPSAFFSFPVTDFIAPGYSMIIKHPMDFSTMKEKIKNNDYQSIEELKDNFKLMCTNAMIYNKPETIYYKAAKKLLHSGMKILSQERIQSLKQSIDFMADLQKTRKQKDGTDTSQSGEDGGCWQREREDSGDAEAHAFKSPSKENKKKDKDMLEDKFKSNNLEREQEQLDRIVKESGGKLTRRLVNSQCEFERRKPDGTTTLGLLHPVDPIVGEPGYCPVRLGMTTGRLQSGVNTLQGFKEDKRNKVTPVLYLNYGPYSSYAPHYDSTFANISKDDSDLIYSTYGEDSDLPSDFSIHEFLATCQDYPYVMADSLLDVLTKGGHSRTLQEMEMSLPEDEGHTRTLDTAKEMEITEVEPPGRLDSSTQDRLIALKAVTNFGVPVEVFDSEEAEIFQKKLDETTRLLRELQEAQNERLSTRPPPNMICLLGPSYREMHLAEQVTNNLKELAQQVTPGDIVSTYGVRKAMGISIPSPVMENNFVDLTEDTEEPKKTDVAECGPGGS

[9] = target: Histone acetyltransferase KAT2B (Homo sapiens, UniProt Q92831); assay: Displacement of fluorescein-labeled MS239 from recombinant human PCAF after 1 hr by fluorescence anisotropy assay; procedure, shortened: as §1
[10] = system: RAW264.7; assay: Cytotoxicity against mouse RAW264.7 cells assessed as cell viability up to 100 uM after 24 hrs by MTT assay; format: cell-based; settings: raw264.7, 24 h
Procedure, shortened: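 RAW264.7 macrophages seeded at 1 × 10^4 cells/well, settled 18 h at 37 °C, then exposed to inhibitors up to 100 µM for 24 h. Compounds were predissolved in DMSO and diluted in medium, final DMSO 0.05% (v/v). MTT (4 mg/ml) was added for 4 h at 37 °C, formazan solubilized in DMSO, and absorbance read at 570/630 nm.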

[11] = target: T1, Bromodomain-containing protein 4; assay: Displacement of fluorescein-labeled MS574 from recombinant human BRD4 BrD2 after 1 hr by fluorescence anisotropy assay; procedure, shortened: as §1
[12] = target: T3, Bromodomain-containing protein 4; assay: (§4) Inhibition of BRD4 in LPS-stimulated mouse RAW264.7 cells assessed as inhibition of NF-kappaB-mediated IL-6 expression preincubated for 30 mins followed by LPS stimulation measured after 24 hrs by ELISA; format: cell-based
Procedure, shortened: (§5)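 RAW264.7 cells grown in DMEM/10% FBS at 37 °C, 5% CO2, plated at 3 × 10^5 cells/mL, pretreated with inhibitor for 30 min. Medium was then replaced with LPS (1 µg/mL) plus inhibitor for 24 h. Compounds were diluted from DMSO to 0.28–50000 nM, final DMSO 0.05% (v/v). Supernatant IL-6 was measured by mouse ELISA read at 570 nm.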

[13] = target: Bromodomain-containing protein 4 (Mus musculus) (UniProt Q9ESU6); assay: as §4; format: cell-based; procedure, shortened: as §5
[14] = target: Nucleosome-remodeling factor subunit BPTF (Homo sapiens, UniProt Q12830); assay: Displacement of fluorescein-labeled MS239 from recombinant human BPTF after 1 hr by fluorescence anisotropy assay; procedure, shortened: as §1

T2 sequence (Q15059 whole entry): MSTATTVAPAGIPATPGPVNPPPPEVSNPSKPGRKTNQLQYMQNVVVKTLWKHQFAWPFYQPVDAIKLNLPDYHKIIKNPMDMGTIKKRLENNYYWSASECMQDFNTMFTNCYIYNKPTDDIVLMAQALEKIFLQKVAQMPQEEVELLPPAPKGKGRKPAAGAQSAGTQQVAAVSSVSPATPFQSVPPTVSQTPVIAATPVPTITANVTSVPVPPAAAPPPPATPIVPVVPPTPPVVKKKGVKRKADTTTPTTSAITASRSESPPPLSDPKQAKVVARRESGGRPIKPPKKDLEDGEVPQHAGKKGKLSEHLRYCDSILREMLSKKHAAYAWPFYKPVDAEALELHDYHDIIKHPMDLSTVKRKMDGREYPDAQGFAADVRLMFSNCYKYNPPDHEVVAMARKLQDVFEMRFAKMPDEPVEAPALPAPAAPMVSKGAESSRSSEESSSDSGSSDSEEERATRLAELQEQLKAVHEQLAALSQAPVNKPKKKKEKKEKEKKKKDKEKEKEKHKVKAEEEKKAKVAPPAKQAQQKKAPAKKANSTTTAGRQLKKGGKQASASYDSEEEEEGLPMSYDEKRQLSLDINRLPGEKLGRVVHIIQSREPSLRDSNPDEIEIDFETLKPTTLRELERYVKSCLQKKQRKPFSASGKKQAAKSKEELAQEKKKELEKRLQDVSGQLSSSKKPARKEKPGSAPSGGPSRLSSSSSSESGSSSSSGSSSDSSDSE
CREB-binding protein, sequence (Q92793 whole entry): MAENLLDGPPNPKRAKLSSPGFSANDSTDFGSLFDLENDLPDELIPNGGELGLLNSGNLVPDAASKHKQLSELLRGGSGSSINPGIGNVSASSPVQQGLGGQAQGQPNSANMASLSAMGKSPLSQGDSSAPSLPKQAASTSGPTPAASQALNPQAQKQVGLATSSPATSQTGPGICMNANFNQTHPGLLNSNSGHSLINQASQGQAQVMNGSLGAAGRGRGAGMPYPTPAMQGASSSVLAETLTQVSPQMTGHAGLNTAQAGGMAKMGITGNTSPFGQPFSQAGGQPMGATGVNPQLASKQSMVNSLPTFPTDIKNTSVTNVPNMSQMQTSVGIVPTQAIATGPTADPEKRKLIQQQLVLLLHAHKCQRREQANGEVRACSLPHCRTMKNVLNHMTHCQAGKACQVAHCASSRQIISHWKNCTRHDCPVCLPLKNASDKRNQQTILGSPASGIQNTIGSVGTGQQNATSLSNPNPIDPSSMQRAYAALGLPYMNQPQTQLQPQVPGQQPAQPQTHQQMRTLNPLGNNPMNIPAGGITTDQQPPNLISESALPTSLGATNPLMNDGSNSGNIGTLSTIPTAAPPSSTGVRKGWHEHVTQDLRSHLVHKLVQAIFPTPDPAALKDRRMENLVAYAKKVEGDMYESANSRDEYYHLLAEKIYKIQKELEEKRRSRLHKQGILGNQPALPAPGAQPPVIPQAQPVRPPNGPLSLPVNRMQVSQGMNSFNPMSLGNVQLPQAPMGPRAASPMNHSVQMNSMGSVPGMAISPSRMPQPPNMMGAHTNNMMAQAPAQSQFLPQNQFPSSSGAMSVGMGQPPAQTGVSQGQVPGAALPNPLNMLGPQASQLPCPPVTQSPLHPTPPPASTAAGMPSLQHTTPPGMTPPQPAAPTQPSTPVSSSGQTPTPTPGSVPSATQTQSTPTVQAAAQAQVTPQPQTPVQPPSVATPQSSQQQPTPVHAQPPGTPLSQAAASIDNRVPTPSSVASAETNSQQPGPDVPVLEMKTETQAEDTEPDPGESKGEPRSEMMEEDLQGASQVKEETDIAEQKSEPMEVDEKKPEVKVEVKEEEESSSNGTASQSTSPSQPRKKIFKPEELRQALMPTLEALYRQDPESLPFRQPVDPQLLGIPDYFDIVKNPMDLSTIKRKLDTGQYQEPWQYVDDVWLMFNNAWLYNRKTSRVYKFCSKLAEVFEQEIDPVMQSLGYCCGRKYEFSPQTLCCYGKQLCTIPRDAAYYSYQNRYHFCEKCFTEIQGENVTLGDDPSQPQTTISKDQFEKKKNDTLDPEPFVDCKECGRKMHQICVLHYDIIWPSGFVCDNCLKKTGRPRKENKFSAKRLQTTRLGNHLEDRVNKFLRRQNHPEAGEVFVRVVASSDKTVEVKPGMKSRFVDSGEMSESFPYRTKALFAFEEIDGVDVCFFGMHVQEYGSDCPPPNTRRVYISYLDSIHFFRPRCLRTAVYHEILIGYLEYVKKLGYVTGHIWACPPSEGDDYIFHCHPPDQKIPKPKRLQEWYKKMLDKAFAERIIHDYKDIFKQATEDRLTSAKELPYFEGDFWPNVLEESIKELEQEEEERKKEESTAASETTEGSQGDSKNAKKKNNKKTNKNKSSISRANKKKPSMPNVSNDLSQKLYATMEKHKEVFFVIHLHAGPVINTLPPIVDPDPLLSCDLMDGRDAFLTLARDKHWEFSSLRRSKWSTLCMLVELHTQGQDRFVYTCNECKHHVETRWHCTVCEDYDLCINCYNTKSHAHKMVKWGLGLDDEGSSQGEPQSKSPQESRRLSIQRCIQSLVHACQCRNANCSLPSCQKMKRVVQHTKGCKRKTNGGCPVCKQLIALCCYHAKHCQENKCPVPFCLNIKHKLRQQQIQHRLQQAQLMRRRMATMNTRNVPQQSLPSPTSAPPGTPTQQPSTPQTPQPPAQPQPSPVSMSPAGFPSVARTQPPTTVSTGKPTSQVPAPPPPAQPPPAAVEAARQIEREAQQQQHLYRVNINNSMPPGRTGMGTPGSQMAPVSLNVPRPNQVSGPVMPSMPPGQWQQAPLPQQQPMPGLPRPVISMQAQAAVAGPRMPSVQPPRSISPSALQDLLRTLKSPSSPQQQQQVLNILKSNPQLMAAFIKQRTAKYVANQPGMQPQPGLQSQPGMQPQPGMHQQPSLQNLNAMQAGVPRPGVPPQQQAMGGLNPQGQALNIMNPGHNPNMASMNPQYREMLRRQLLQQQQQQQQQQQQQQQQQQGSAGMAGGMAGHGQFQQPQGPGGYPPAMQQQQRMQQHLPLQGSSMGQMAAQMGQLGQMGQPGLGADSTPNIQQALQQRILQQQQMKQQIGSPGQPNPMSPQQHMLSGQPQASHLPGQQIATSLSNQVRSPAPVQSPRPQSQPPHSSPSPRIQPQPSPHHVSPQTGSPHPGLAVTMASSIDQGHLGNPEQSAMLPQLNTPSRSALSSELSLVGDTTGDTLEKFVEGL
Histone acetyltransferase KAT2B, sequence (Q92831 whole entry): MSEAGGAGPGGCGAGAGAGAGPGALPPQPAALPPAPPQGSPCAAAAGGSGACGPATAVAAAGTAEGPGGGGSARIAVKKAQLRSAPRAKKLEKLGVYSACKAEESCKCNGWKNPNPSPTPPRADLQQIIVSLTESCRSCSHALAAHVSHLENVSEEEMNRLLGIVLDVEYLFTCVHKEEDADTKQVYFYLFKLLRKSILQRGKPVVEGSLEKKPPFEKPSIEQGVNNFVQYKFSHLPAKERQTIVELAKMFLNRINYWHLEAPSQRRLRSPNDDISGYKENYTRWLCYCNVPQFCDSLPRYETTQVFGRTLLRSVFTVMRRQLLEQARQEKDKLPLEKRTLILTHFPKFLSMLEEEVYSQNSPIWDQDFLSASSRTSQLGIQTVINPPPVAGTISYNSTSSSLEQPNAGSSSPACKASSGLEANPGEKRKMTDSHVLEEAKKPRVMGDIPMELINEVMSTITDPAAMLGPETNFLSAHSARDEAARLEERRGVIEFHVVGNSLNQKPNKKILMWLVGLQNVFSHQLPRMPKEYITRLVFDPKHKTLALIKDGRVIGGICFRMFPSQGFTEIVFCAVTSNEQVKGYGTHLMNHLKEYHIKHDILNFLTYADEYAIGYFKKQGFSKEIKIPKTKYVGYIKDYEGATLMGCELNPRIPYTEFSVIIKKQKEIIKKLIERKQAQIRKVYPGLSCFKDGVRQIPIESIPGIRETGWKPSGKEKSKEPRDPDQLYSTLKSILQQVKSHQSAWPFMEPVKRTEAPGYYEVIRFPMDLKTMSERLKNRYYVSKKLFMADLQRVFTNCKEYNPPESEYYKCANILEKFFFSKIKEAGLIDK

Ki ([1]; read-out: Ki): 0.15 µM
Ki ([1]; read-out: pKi (converted)): 0.151 µM
Ki [2]: 5.12 µM
Ki [3]: 0.22 µM
Ki [4]: 0.29 µM
IC50 [5]: 38.1 µM
inhibition [6]: Dose-dependent effect
Ki [7]: < 6.56 µM
Ki [8]: < 1.43 µM
Ki [9]: < 3.34 µM
Ki [11]: 0.44 µM
IC50 [12]: 23.2 µM
inhibition [13]: Dose-dependent effect
Ki [14]: < 1.7 µM
Structure (SMILES): Cc1cc(/N=N/c2ccc(S(=O)(=O)Nc3ccccn3)cc2)c(N)c(C)c1O
Activity [10]: Non-toxic
